Data set [1] concerns Mus musculus. The experiment in a line: Toxicity in B10.R3 mouse collagen-induced arthritis model assessed as change in serum insulin level at 3 mg/kg, po qd for 5 weeks by ELISA relative to control. In kind it is organism-based. Details: dose 3 mg/kg, route oral. Conditions: in vivo, 840 h.
For data set [2], the system named is Mus musculus. The experiment in a line: Toxicity in B10.R3 mouse collagen-induced arthritis model assessed as change in body weight at 30 mg/kg, po qd for 5 weeks relative to control. Conditions: in vivo, 840 h. Also noted: dose 30 mg/kg, route oral. It counts as organism-based.
For data set [3], the system named is Mus musculus. The experiment in a line: Antiarthritic activity in B10.R3 mouse collagen-induced arthritis model assessed as AUC of disease progression inhibition at 30 mg/kg, po qd for 5 weeks. In kind it is functional. The conditions noted are these: B10.R3, 840 h. A digest of the protocol: (§1)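 B10.RIII mice immunized with porcine type II collagen plus complete Freund's adjuvant were enrolled at the first signs of arthritis. They were dosed orally once daily for 5 weeks; vehicle was 30% Cremophor RH. All four paws were scored 1–4 (maximum 16 per animal). Disease-score AUCs from 10 mice per group were compared with vehicle by Mann–Whitney test.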

The test system of data set [4] is Mus musculus. The experiment in a line: Antiarthritic activity in B10.R3 mouse collagen-induced arthritis model assessed as AUC of disease progression inhibition at 10 mg/kg, po qd for 5 weeks. In kind it is functional. Conditions: B10.R3, 840 h. The method in brief: as §1
The test system of data set [5] is Mus musculus. The experiment in a line: Toxicity in B10.R3 mouse collagen-induced arthritis model assessed as change in body weight at 3 mg/kg, po qd for 5 weeks relative to control. In kind it is organism-based. Also noted: dose 3 mg/kg, route oral. Conditions: in vivo, 840 h.
Data set [6] deals with Mus musculus. The experiment in a line: Antiinflammatory activity in mouse plasma assessed as inhibition of LPS-induced TNFalpha production at 10 mg/kg, po administered 1 hr before LPS challenge measured after 1 hr. It counts as functional. A digest of the protocol: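 Mice received compound orally in Cremophor RH 1 h before LPS challenge. Plasma TNF-α was measured 1 h after challenge. n = 8 per group; doses were 3 and 10 mg/kg.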

The subject of data set [7] is Mus musculus. The experiment in a line: Toxicity in B10.R3 mouse collagen-induced arthritis model assessed as change in serum insulin level at 30 mg/kg, po qd for 5 weeks by ELISA relative to control. It counts as organism-based. Details: dose 30 mg/kg, route oral. The conditions noted are these: in vivo, 840 h. On the technique in general: ELISA stands for enzyme-linked immunosorbent assay.

Data set [8] relates to Mus musculus. The experiment in a line: Toxicity in B10.R3 mouse collagen-induced arthritis model assessed as change in body fat level at 3 mg/kg, po qd for 5 weeks relative to control. It counts as organism-based. Also noted: dose 3 mg/kg, route oral. Conditions: in vivo, 840 h. A digest of the protocol:
(§2)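 Arthritic B10.RIII CIA mice were dosed orally once daily for 5 weeks. At day 35 they were anesthetized with ketamine (50 mg/kg) and xylazine (15 mg/kg). Body fat was assessed by whole-body density scan. Serum triglycerides were measured by enzymatic kit (Wako L-Type TG-H) and free fatty acids by NEFA-C. Results are expressed as % change versus vehicle and compared by t-test.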

Data set [9] relates to Mus musculus. The experiment in a line: Toxicity in B10.R3 mouse collagen-induced arthritis model assessed as change in serum triglyceride level at 30 mg/kg, po qd for 5 weeks relative to control. Also noted: dose 30 mg/kg, route oral. In kind it is organism-based. Conditions: in vivo, 840 h. The method in brief: as §2
For data set [10], the system named is Mus musculus. The experiment in a line: Toxicity in B10.R3 mouse collagen-induced arthritis model assessed as change in serum triglyceride level at 3 mg/kg, po qd for 5 weeks relative to control. It counts as organism-based. The conditions noted are these: in vivo, 840 h. Details: dose 3 mg/kg, route oral. The method in brief:
as §2

The test system of data set [11] is Mus musculus. The experiment in a line: Toxicity in B10.R3 mouse collagen-induced arthritis model assessed as change in body fat level at 30 mg/kg, po qd for 5 weeks relative to control. In kind it is organism-based. Details: dose 30 mg/kg, route oral. Conditions: in vivo, 840 h. A digest of the protocol:
as §2

In data set [12] the test system is Mus musculus. The experiment in a line: Toxicity in B10.R3 mouse collagen-induced arthritis model assessed as change in serum free fatty acids level at 3 mg/kg, po qd for 5 weeks relative to control. In kind it is organism-based. Also noted: dose 3 mg/kg, route oral. Conditions: in vivo, 840 h. The method in brief:
as §2

In data set [13] the test system is Mus musculus. The experiment in a line: Toxicity in B10.R3 mouse collagen-induced arthritis model assessed as change in serum free fatty acids level at 30 mg/kg, po qd for 5 weeks relative to control. In kind it is organism-based. Details: dose 30 mg/kg, route oral. The conditions noted are these: in vivo, 840 h. A digest of the protocol:
as §2

The species named for data set [14] is Mus musculus. The experiment in a line: animal or person. Conditions: B10.R3, po, 840 h, read-out: INH.

Take `C[C@]12C=CC(=O)C=C1CC[C@@H]1[C@@H]2[C@@H](O)C[C@@]2(C)[C@H]1CC[C@]2(O)C(=O)CO` [PREDNISOLONE]: the Activity with Mus musculus [1] is given as 37%; in the data set with Mus musculus [2] it was 9%; in the data set with Mus musculus [5], 1.1%; in the data set with Mus musculus [7] it was 190%; in the data set with Mus musculus [8] it was 36%; in the data set with Mus musculus [9] it was 55%. Further, the Activity in the data set with Mus musculus [10] was -11%; in the data set with Mus musculus [11], 70%; with Mus musculus [12], 8%; in the data set on Mus musculus [13] it was 25%. In the data set on Mus musculus [3], the inhibition in vivo at 30 mg/kg came to 80%. The inhibition in vivo at 10 mg/kg is 62% in the data set with Mus musculus [4] and 84% in the data set on Mus musculus [6]. The inhibition in vivo at 3 mg/kg in the data set listed under Mus musculus [14] was found to be 42%.

Values taken from ChEMBL document CHEMBL1909618, “Non-steroidal dissociated glucocorticoid agonists: indoles as A-ring mimetics and function-regulating pharmacophores” (Bioorg Med Chem Lett, 2011).
